The results in this text go back to PubChem BioAssay.

A short description of assay [1]: inhibitors of TNFa-induced NFkB p65 translocation, primary screen, imaging, HUVEC, MLSMR starter and 10KST1 sets (AID 438;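 active = inhibition above 20% together with a positive visual image hit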;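 note: compound added about 3h40 before a 20 min TNFalpha stimulation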;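 for inhibition: signal is the nuclear over cytoplasmic p65 intensity ratio per well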). The note with it: HUVEC TNFa-induced p65 nuclear translocation; cell count: measured here: nuclei count (cytotoxicity indicator), at 2.08 µM; inhibition: at 2 µM, stronger effect = higher value, 0% TNFa-plus-vehicle, 100% no-TNFa wells.
Assay [2] can be described thus: inhibitors of mutant huntingtin aggregation, primary screen, imaging, exon1htt(103Q)mCFP cells, high-content imaging (AID 483;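 active = visual image review flags a hit and inhibition of aggregation exceeds 20%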;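 note: compound exposure lasted 3 days before fixation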;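 for nuclei count: percent of the per-plate median nuclei count of sample wells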). Conditions: exon1htt(103Q)mCFP cell line, aggregate imaging, at 2 µM; inhibition of aggregation: stronger effect = higher value; nuclei count: measured here: cell count, toxicity.
Assay [3] can be described thus: inhibitors of E-selectin induction by TNFa, primary screen, imaging, HUVEC, immunofluorescence, MLSMR starter and 10KST1 sets (AID 487;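 active = visually confirmed hit in the image check and inhibition above 20%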;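 for inhibition: signal is fraction of cell area covered by stained E-selectin grains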;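 for nuclei count: 100% = median nuclei count of all wells on the same plate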). Conditions: HUVEC TNFalpha-induced E-selectin immunofluorescence imaging, at 2 µM; inhibition: stronger effect = higher value; nuclei count: measured here: cell number, toxicity.
Assay [4] deals with Voltage-gated potassium channel subunit beta-2 (Rattus norvegicus) (UniProt P62483). The experiment in a line: KvBeta enzyme negative modulators, primary screen, biochemical, NADPH fluorescence (AID 622).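 Note: slope of raw intensity against log time taken from 70 to 1610 s.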 The note with it: recombinant KvBeta, 4-cyanobenzaldehyde reduction, at 10 µM, stronger effect = higher value.
Voltage-gated potassium channel subunit beta-2 (Rattus norvegicus), sequence (P62483 whole entry, looked up): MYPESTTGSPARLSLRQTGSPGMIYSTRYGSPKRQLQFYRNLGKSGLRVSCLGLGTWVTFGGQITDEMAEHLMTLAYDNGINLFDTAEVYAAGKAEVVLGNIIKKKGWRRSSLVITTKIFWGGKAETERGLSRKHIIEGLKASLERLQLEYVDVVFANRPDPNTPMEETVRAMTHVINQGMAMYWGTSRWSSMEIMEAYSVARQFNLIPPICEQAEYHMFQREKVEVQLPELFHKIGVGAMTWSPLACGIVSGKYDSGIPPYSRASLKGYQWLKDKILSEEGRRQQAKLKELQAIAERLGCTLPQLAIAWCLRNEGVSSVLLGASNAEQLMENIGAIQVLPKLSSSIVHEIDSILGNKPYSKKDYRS
Assay [5] has the same target. Put plainly: KvBeta positive modulators, primary screen, biochemical, NADPH fluorescence (AID 623;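 active = NADPH fluorescence slope more negative than the mean of all samples by about 3 SD, 99.7% confidence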;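 note: fluorescence intensity change per second fitted from 20 to 320 s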). Conditions: Recombinant KvBeta, NADPH fluorescence decrease slope, 10 min; at 10 µM; stronger effect = lower value.
Assay [6] concerns the target Alpha-2C adrenergic receptor (Homo sapiens) (UniProt P18825). The experiment in a line: modulators of alpha2C/GIRK thallium flux, primary screen, cell-based, HEK293 alpha2C/GIRK1/2 (AID 624;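 active = fluorescence slope after compound addition differing from the mean of all screened samples at 99.7% confidence, in either direction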;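 note: slope of fluorescence ratio to pre-addition baseline per second over 15 to 24 s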). The note with it: thallium flux BTC fluorescence, at 10 µM, actives lie on both sides.
Assay [7] in a line: inhibitors of Sendai virus-induced IRF3 signaling, primary screen, TLR/RLR signaling modifier project, cell-based, Sendai virus stimulus, luciferase, 10K MLSCN set (AID 602276;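 active = inhibition at or above 50% at 10 µM; inactive = inhibition below 50%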;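 note: firefly luciferase from ISG56 promoter only with Renilla not read in this screen; 0% = Sendai virus plus DMSO and 100% = medium plus DMSO without virus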). Conditions: HEK293 RL24 IRF3 luciferase reporter, at 10 µM, stronger effect = higher value. In general terms: In a reporter assay the amount or activity of a reporter protein is the signal.
A short description of assay [8]: inhibitors of poly I:C-induced TLR3 signaling, primary screen, cell-based, poly I:C stimulus, luciferase, 10K MLSCN set (AID 602277;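 active = inhibition of the reporter signal at or above 50%; inactive = inhibition below 50%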). Conditions: HEK293-TLR3 RL24 IRF3 luciferase reporter, at 10 µM, stronger effect = higher value.
Assay [9] in a line: inhibitors of larval lipid processing in zebrafish, primary screen, whole organism, PED6 fluorescence, gall bladder and intestine (AID 686;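 active = a full or partial loss of lipid-probe fluorescence in the fish gall bladder, intestine or both, judged by eye; inactive = no fluorescence loss, or compound toxic to the fish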;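 note: larvae 5 to 7 days old with five fish per well; signal comes from phospholipase A2 cleavage of quenched PED6 carried via bile; overnight exposure to compound and PED6 before scoring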). The note with it: Zebrafish larvae PED6 lipid processing, fluorescence scoring; screened at 20 µM (by protocol). In short, it runs like this:
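Test system – live zebrafish larvae aged 5-7 days, whole organism · Buffer or medium – E3 fish medium · Reagent – quenched phospholipase substrate PED6, 100 nM final, ingested by larvae · Doses – 20 µM single dose · Incubation – overnight compound and PED6 incubation · Technique – visual fluorescence microscopy scoring of gall bladder, gut · Read-out basis – visual per-well fluorescence inhibition score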

Activity calls are given as the source filed them.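 Rule for the calls, unless noted: active = fluorescence slope higher than the sample average by over 3 SD (cut at about -0.22 in these data, passing the limit was not always enough); inactive = the rest.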

Alpha-2C adrenergic receptor (Homo sapiens), sequence (P18825 whole entry, looked up): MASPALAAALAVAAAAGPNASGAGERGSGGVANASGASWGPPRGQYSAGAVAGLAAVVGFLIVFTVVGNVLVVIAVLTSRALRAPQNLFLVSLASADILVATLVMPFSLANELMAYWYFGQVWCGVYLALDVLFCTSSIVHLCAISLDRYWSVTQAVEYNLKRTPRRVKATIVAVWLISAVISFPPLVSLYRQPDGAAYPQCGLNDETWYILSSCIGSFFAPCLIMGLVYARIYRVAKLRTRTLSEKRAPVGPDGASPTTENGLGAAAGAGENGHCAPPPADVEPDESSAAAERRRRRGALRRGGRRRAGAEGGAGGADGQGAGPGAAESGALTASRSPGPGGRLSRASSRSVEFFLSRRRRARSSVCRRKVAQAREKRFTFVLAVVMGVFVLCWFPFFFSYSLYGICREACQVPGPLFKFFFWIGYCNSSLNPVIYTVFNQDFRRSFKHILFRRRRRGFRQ

For `COc1ccc(-n2nc(C(=O)NCC(=O)NCC3CCCO3)c3ccccc3c2=O)cc1` (stereo not drawn), the cell count in [1] was 355. The inhibition (as a rule, the drop in the measured response relative to a control, in per cent) is -1.7% (inactive) in [1], -15.9% (inactive) in assay [3], 16.2% (inactive) in assay [7] and 23.6% (inactive) in [8]. Further, the inhibition of aggregation in assay [2] was 13.1% (inactive). Besides, the nuclei count in [2] stood at 91.3%; in [3], 100%. Further, the fluorescence slope in [4] was -0.435 (inactive). For the same compound, in [5], the NADPH fluorescence slope was -1.9e-05 (inactive). Moreover, in assay [6], the slope was 0.0067 (inactive).
For the compound `CC(=O)c1cc2c(cc1NC(=O)CN1CCN(C(=O)c3ccco3)CC1)OCO2`, in [1], the cell count was 410. In addition, the inhibition in [1] was -6.1% (inactive); in assay [3], -58.5% (inactive); in assay [7], 4.38% (inactive); in assay [8], 25.7% (inactive). The inhibition of aggregation in assay [2] was 13.3% (inactive). Also, the figures for the nuclei count in assay [2] and in assay [3] were 44.6% and 113%, respectively. Also, in [4], the fluorescence slope was -0.548 (inactive). In addition, the NADPH fluorescence slope in assay [5] is -3.4e-05 (inactive). For the same compound, the slope in assay [6] was 0.00807 (inactive).
As for `Cn1cc(Cl)c(C(=O)N(Cc2ccccc2)c2ccccn2)n1`, in [1], the cell count came out at 623. Also, the inhibition in assay [1] was 8.3% (inactive); in assay [3], -5.2% (inactive); in assay [7], -18.3% (inactive); in [8], 0.52% (inactive). The inhibition of aggregation in [2] is -6.5% (inactive). Moreover, the nuclei count in [2] is 102%; in [3], 117%. Also, in [4], the fluorescence slope was -0.584 (inactive). Also, the NADPH fluorescence slope in assay [5] is -3.1e-06 (inactive). In assay [6], the slope was 0.00695 (inactive).
For the compound `O=C(Cn1ncc2c(=O)oc3ccccc3c21)Nc1nc2ccccc2s1`, the cell count in assay [1] was found to be 313. The inhibition in [1] is -0.7% (inactive); in assay [3] it was -282% (inactive); in [7], 15.6% (inactive); in [8], 17% (inactive). The inhibition of aggregation in [2] was 1.3% (inactive). Besides, the results for the nuclei count in [2] and in assay [3] were 96.3% and 90.7%, respectively. In [4], the fluorescence slope was -0.537 (inactive). Further, in assay [5], the NADPH fluorescence slope was -8.1e-05 (inactive). Also, in [6], the slope was 0.00615 (inactive).
As to `CCOc1ccc(OCC)c(NS(=O)(=O)c2ccc3c(c2)n(C)c(=O)c(=O)n3C)c1`, the cell count in assay [1] was 291. For the same compound, the inhibition was -2.4% (inactive) in [1], -27.6% (inactive) in [3], 10.9% (inactive) in assay [7] and 13% (inactive) in assay [8]. In addition, in assay [2], the inhibition of aggregation is 0.8% (inactive). The nuclei count in [2] is 109%; in [3], 107%. In [4], the fluorescence slope is -0.432 (inactive). In addition, the NADPH fluorescence slope in assay [5] is -4.6e-05 (inactive). The slope in assay [6] was 0.00533 (inactive).
Take `Cc1ccc(O)c(-c2cc(C(=O)Nc3ccc(S(=O)(=O)N4CC(C)OC(C)C4)cc3)[nH]n2)c1` (stereo not drawn): the cell count in assay [1] is 371. For the same compound, the inhibition in assay [1] is 6.2% (inactive); in assay [3], 0.1% (inactive); in assay [7] it was 22.4% (inactive); in [8], 43.5% (inactive). The inhibition of aggregation in assay [2] is 0.4% (inactive). Further, the nuclei count in [2] turned out to be 97.2%; in assay [3] it was 92.7%. Besides, the fluorescence slope in assay [4] was -0.478 (inactive). Besides, the NADPH fluorescence slope in assay [5] is -0.000199 (inactive). For the same compound, the slope in assay [6] is 0.00494 (inactive).
Take `O=C(Cn1c(NCCO)nc2ccccc21)c1ccccc1`: the cell count in assay [1] is 513. Besides, the inhibition in [1] is 4.9% (inactive); in assay [3] it was -58.5% (inactive); in assay [7], 9.81% (inactive); in assay [8] it was 29.4% (inactive). Moreover, the inhibition of aggregation in assay [2] was 18.2% (inactive). The nuclei count in [2] came to 106%; in assay [3] it was 115%. Moreover, the fluorescence slope in assay [4] was -0.58 (inactive). In [5], the NADPH fluorescence slope was -1.8e-05 (inactive). Further, the slope in assay [6] was 0.00599 (inactive).
In the case of `CCOC(=O)Cc1csc(NC(=O)CSc2nnc(C3CC3)n2C)n1`, the cell count in assay [1] is 670. Further, the inhibition in assay [1] is -11.2% (inactive); in assay [3], 18.1% (inactive); in [7], 10.5% (inactive); in [8], 17.5% (inactive). Further, the inhibition of aggregation in [2] is 2.2% (inactive). Besides, the results for the nuclei count in assay [2] and in assay [3] were 110% and 102%, respectively. Besides, the fluorescence slope in [4] is -0.265 (inactive). The NADPH fluorescence slope in [5] is -5.6e-05 (inactive). The slope in assay [6] was 0.0044 (inactive).
For the compound `CCN(CC)S(=O)(=O)c1ccc(Cl)c(C(=O)OC)c1`, in assay [1], the cell count is 456. The inhibition in assay [1] was -5% (inactive); in assay [3], 8.3% (inactive); in assay [7], 20.5% (inactive); in [8], 21.4% (inactive). For the same compound, the inhibition of aggregation in [2] is 0.1% (inactive). Also, the nuclei count in [2] worked out at 87.5%; in assay [3], 123%. For the same compound, the fluorescence slope in assay [4] is -0.493 (inactive). Moreover, the NADPH fluorescence slope in [5] was -2.2e-05 (inactive). The slope in [6] is 0.00748 (inactive).
As to `O=C(Nc1cccc(NC(=O)c2ccco2)c1)c1ccc2c(c1)OCO2`, the cell count in assay [1] is 696. In addition, the inhibition was -6.1% (inactive) in assay [1], -70.1% (inactive) in assay [3], 7.09% (inactive) in [7] and -29.5% (inactive) in [8]. The inhibition of aggregation in [2] is -10.2% (inactive). Besides, the nuclei count came out at 108% in assay [2] and 121% in assay [3]. Besides, the fluorescence slope in [4] is -0.418 (inactive). Further, the NADPH fluorescence slope in [5] was 2.7e-06 (inactive). The slope in assay [6] was 0.00264 (inactive).
Consider `CCOC(=O)C1CCN(CC(=O)Nc2c(C(=O)OC)[nH]c3ccc(Cl)cc23)CC1`, for which the cell count in [1] was 340. Also, the inhibition is 4.8% (inactive) in assay [1], -29.3% (inactive) in assay [3], 8.17% (inactive) in assay [7] and -16.2% (inactive) in assay [8]. The inhibition of aggregation in assay [2] is -27.5% (inactive). Besides, the results for the nuclei count in assay [2] and in assay [3] were 104% and 107%, respectively. The fluorescence slope in assay [4] was -0.383 (inactive). The NADPH fluorescence slope in [5] is -6.2e-05 (inactive). For the same compound, in [6], the slope was 0.00328 (inactive). Besides, the call in assay [9] was inactive.
As for `COc1cc(C(=O)OCc2cc3ccccc3[nH]c2=O)cc(OC)c1OC`, the cell count in assay [1] came to 833. Further, the inhibition in assay [1] is -3.9% (inactive); in assay [3], -38.9% (inactive); in assay [7], 17.4% (inactive); in assay [8], 18.2% (inactive). In assay [2], the inhibition of aggregation is -3.9% (inactive). Besides, the nuclei count in [2] was 99.3%; in assay [3], 102%. The fluorescence slope in [4] is -0.356 (inactive). For the same compound, the NADPH fluorescence slope in [5] was -4.1e-05 (inactive). Besides, the slope in [6] is 0.00585 (inactive). Further, the compound was classed as inactive in assay [9].
Regarding `Cc1onc(-c2ccccc2)c1C(=O)NCCN1CCOCC1`, the cell count in assay [1] amounted to 387. Moreover, the inhibition was 5% (inactive) in [1], 9.3% (inactive) in assay [3], 0.171% (inactive) in [7] and 0.994% (inactive) in [8]. Also, the inhibition of aggregation in [2] was -14% (inactive). Further, the nuclei count amounted to 129% in assay [2] and 93.5% in assay [3]. For the same compound, in assay [4], the fluorescence slope is -0.38 (inactive). Also, the NADPH fluorescence slope in assay [5] was -2.2e-05 (inactive). In assay [6], the slope was 0.0053 (inactive). In assay [9], the result was inactive.
Take `COC(=O)CCN(C(=O)c1ccc2c(c1)OCO2)c1ccccn1`: the cell count in [1] was determined as 730. The inhibition in assay [1] was 2.9% (inactive); in assay [3], -0.1% (inactive); in assay [7] it was 17.3% (inactive); in assay [8] it was 18% (inactive). Further, the inhibition of aggregation in assay [2] was -10.6% (inactive). Moreover, the nuclei count in assay [2] was 98.2%; in [3] it was 89.7%. Moreover, the fluorescence slope in assay [4] is -0.4 (inactive). Moreover, the NADPH fluorescence slope in assay [5] was -4.5e-06 (inactive). For the same compound, the slope in assay [6] is 0.00511 (inactive). Further, the outcome in assay [9] was inactive.
